Assay results pooled from the literature.
Compare with care: the assays were run in different laboratories.
Target: Activin receptor type-1 (ACVR1, Homo sapiens, UniProt Q04771)
Sequence (Q04771 1-509, as in one of the studies): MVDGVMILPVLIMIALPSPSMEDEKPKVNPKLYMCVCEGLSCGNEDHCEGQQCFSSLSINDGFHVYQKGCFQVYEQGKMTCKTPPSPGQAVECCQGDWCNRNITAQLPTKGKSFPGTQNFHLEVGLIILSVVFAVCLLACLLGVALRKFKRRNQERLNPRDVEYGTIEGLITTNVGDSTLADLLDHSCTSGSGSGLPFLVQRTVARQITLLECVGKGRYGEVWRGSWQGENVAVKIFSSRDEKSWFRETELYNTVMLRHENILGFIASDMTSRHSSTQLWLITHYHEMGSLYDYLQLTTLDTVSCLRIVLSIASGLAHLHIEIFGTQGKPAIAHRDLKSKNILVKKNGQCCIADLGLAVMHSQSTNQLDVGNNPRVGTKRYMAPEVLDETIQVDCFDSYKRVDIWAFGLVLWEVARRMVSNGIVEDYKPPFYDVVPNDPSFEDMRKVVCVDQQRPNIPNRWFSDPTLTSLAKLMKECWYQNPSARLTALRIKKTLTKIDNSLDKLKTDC

Structure (SMILES)	assay	conditions	quantity	result
CC1=C(C#N)C(c2ccc3c(c2)c(NC(=O)c2ccccc2C)nn3C)C(C#N)=C(C)N1	cell-free assay, competition with immobilised ligand	1 µM	remaining binding	99%
CC(C)(C)c1nc2c(s1)c1nc(N)ncc1c1ccc(NS(=O)(=O)c3c(F)cccc3F)c(F)c12	enzyme activity, inhibitor, radiometric	1 µM	remaining activity	79%
CCC1(CC)NC(=O)c2c(c3ccc(Cl)c(Cl)c3n2C)C1C#N (centres unmarked)	thermal stability, DSF	10 µM	ΔTm	0.2 °C
COc1cccc(CNC(=O)c2nc3scc(COCc4ccc(C(=O)O)cc4)c3c(=O)[nH]2)c1	cell-free assay, competition with immobilised ligand	1 µM	remaining binding	94.3%
Cn1c2c(Cl)c(Cl)ccc2c2cc(N)[nH]c(=O)c21	thermal stability, DSF	10 µM	ΔTm	3.2 °C
CC(C)(O)[C@H]1CC[C@H](Nc2ccc3ncc(-c4cccc(C(F)(F)F)c4)n3n2)CC1	enzyme activity, inhibitor	1 µM	remaining activity	28.2%
N#CCCc1ccc2c(c1)-c1[nH]c3ccc([N+](=O)[O-])cc3c1CC(=O)N2	cell-free assay	0.5 µM	remaining signal	58.8%
Cc1cc(NC(=O)c2cccc3cc(-c4cccc5[nH]nc(N)c45)ccc23)ccc1F	enzyme activity, inhibitor	0.1 µM	activity vs control	105%
CCOc1cc(-c2nncn2C)ccc1Nc1ncc2cc(C)nc(NCC(C)(C)C)c2n1	cell-free assay, TR-FRET	1 µM	inhibition	≤ 15%
CN1CC(Oc2cnc(C#N)cc2-c2ccn3nc(NC(=O)C4CC4)cc3c2)C1	enzyme activity, inhibitor	1 µM	inhibition	-8%
CCN1CCC2(CC1)NC(=O)c1c(c3ccc(Cl)c(Cl)c3n1C)C2C#N (racemic)	thermal stability, DSF	10 µM	ΔTm	-0.1 °C
COc1cc2c(N3CCN(C(=O)Nc4ccc(OC(C)C)cc4)CC3)ncnc2cc1OCCCN1CCCCC1	cell-free assay	0.5 µM	remaining signal	145%
O=C(O)[C@H]1[C@H](Cn2nnc3ccccc3c2=O)CC[C@@H]1C(=O)c1ccc(OCCC2CCOCC2)cc1	cell-free assay, competition with immobilised ligand	1 µM	remaining binding	100%
Clc1ccc(Nc2nnc(Cc3ccncc3)c3ccccc23)cc1	cell-free assay	0.5 µM	remaining signal	96.1%
CN1CCN(c2cnc3c(C4CCN(C(=O)c5ccc(OC(F)(F)F)cc5N)CC4)ncnc3c2)CC1	cell-free assay, competition with immobilised ligand	1 µM	remaining binding	100%
Oc1cccc(-c2nc(N3CCOCC3)c3oc4ncccc4c3n2)c1	cell-free assay	0.5 µM	remaining signal	105%
CN([C@@H]1CCc2c(CC(=O)O)c3ccccc3n2C1)S(=O)(=O)c1ccc(F)cc1	cell-free assay, competition with immobilised ligand	1 µM	remaining binding	100%
Cn1c2c(c3ccc(Cl)c(Cl)c31)C(C#N)C1(CCCC1)NC2=O (centres unmarked)	thermal stability, DSF	10 µM	ΔTm	-0.2 °C
Cc1c(NC(=O)c2cc(C(N)=O)nc3cc(F)ccc23)c(C(F)(F)F)nn1Cc1ccc(C#N)cc1	cell-free assay, competition with immobilised ligand	1 µM	remaining binding	87%
Cc1sc(C(=O)NC2COC2)cc1-n1cc(NC(=O)Nc2c(F)cccc2Cl)cn1	enzyme activity, inhibitor	10 µM	remaining activity	108%
